# Data published in ChEMBL document CHEMBL5678801, “A benzothiophene inhibitor of mitogen-activated protein kinase-activated protein kinase 2 inhibits tumor necrosis factor alpha production and has oral anti-inflammatory efficacy in acute and chronic models of inflammation” (J Pharmacol Exp Ther, 2010).
# pIC50: −log10 of the molar value.
# How the values were obtained:
# [1] = Inhibition of IL-8 production in LPS induced human Whole blood cell preincubated with compound for 1 hr followed by LPS induction and measured after 16 hrs; format: functional, cell-based
# Procedure, shortened: (§1)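 Human whole blood was stimulated ex vivo with LPS 100 ng/ml. Plasma cytokines were read by MSD 4-plex: TNFα at 4 h; IL-1β, IL-6 and IL-8 at 16 h. Data are means ±S.E.M. of two independent experiments in duplicate, three donors. IC50 by 4-parameter nonlinear regression.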
# Rattus norvegicus [2] = organism: Rattus norvegicus; experiment: Inhibition of rat MK2 assessed as unbound fraction
# [3] = AUC in chronic SCW-induced arthritis Lewis rat model plasma at ED80 concentration; format: ADME, cell-free
# Procedure, shortened: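 Female Lewis rats (125-140 g) received a single i.p. streptococcal cell wall injection. Animals showing the acute phase were pooled, 4-8 per group over three experiments. Dosing was oral gavage b.i.d., days 10-21, in methylcellulose-Tween-20 vehicle. Hind paw volume was read by displacement plethysmometer on day 21, as % inhibition of swelling. Plasma was sampled up to 11 h after the last dose, 3 rats per dose. ED values came from fitted curves.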
# [4] = Inhibition of IL-1 beta production in LPS induced human Whole blood cell preincubated with compound for 1 hr followed by LPS induction and measured after 16 hrs; format: functional, cell-based; procedure, shortened: as §1
# [5] = Inhibition of CaMK II (unknown origin); set-up: species or system Homo sapiens
# [6] = Plasma concentration in po dosed LPS-induced Lewis rat model at ED50 concentration measured after 5.5 hrs of initial dose by LC-MS/MS analysis; format: ADME, organism-based
# Procedure, shortened: (§2)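 Male Lewis rats (225-250 g, 5 per group) were fasted 18 h, then dosed orally at 0.2-60 mg/kg as a suspension in 0.5% methylcellulose/0.025% Tween 20. LPS 1 mg/kg was given i.v. 4 h later. Blood was taken by cardiac puncture 90 min after LPS. Serum TNFα was read by ELISA and drug by LC-MS/MS, three independent experiments. 4-parameter fit. Unbound values were corrected with measured rat plasma protein binding.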
# [7] = Unbound plasma concentration in po dosed LPS-induced Lewis rat model at ED50 concentration measured after 5.5 hrs of initial dose by LC-MS/MS analysis; format: ADME, organism-based; conditions: in vivo; procedure, shortened: as §2
# [8] = molecular target: MAP kinase-interacting serine/threonine-protein kinase 1 (Homo sapiens, UniProt Q9BUB5); experiment: Inhibition of recombinant MNK1 (unknown origin) expressed in Escherichia coli using KKKALSRQLSVAA as substrate incubated for 1 hr followed by substrate addition in presence of ATP
# Procedure, shortened: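 Recombinant MAPKAP kinase was first activated with activated p38α (1:50 molar ratio) and 250 μM ATP for 1 hr at 30°C. Activity was then assayed at Km(app) MgATP by ion-exchange separation of 33P-labeled product peptide. IC50 was taken from duplicate experiments.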
# [9] = Plasma concentration in po dosed LPS-induced Lewis rat model at ED80 concentration measured after 5.5 hrs of initial dose by LC-MS/MS analysis; format: ADME, organism-based; procedure, shortened: as §2
# Rattus norvegicus [10] = experiment: Antiinflammatory activity in acute LPS induced TNF-alpha production in Lewis rat model administered via oral dose pretreated for 4 hrs followed by LPS stimulation and measured after 90 mins […]; format: functional; conditions: 5.5 h, time 330 min; procedure, shortened: as §2
# [11] = molecular target: T1, Serine/threonine-protein kinase 17A (Homo sapiens, UniProt Q9UEE5); experiment: Inhibition of DRAK1 (unknown origin)
# T1 sequence (Q9UEE5 whole entry): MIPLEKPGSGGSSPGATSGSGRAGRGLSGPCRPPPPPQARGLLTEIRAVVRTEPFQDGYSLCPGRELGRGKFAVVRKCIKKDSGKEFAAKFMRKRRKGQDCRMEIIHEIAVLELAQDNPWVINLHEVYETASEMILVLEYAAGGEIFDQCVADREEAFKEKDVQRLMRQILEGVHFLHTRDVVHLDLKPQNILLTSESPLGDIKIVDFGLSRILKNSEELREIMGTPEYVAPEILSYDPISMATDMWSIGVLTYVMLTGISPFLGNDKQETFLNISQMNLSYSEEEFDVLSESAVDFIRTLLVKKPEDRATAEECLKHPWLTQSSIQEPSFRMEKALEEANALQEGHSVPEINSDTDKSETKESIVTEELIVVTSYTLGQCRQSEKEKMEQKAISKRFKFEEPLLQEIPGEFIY
# Procedure, shortened: (§3)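 Kinase panel: 200 kinases were first screened at 1 μM inhibitor for percent inhibition. Those above 50% inhibition were then titrated for IC50. MgATP was fixed at the Km(app) determined for each enzyme.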
# [12] = molecular target: Receptor-interacting serine/threonine-protein kinase 2 (Homo sapiens, UniProt O43353); experiment: Inhibition of RIPK2 (unknown origin); procedure, shortened: as §3
# [13] = molecular target: T2, Serine/threonine-protein kinase BRSK1 (Homo sapiens, UniProt Q8TDC3); experiment: Inhibition of BrSK1 (unknown origin)
# T2 sequence (Q8TDC3 whole entry): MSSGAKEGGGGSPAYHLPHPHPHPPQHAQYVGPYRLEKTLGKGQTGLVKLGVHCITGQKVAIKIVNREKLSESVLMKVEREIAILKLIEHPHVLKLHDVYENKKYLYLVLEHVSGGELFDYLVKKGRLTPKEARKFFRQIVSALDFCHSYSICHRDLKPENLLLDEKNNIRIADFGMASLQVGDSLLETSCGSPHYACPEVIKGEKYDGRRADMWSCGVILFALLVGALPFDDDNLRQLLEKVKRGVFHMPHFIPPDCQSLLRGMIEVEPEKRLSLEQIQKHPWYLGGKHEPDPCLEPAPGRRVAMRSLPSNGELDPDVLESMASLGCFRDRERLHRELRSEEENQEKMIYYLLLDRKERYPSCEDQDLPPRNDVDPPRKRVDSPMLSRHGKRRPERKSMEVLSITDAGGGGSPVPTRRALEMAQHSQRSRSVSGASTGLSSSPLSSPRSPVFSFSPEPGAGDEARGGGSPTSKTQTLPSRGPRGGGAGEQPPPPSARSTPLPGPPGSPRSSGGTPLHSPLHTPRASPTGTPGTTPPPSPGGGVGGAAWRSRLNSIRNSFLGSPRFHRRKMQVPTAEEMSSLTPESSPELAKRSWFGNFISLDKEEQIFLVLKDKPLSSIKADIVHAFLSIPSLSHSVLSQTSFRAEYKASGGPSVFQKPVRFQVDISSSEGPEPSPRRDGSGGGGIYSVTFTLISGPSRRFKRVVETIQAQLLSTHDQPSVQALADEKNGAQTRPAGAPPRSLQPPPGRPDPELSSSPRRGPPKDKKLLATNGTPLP
# Procedure, shortened: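 Selectivity profiling began with a 200-kinase screen at 1 μM compound; kinases above 50% inhibition were then titrated for IC50. MgATP was fixed at each enzyme's Km(app). Buffer was 20 mM HEPES pH 7.5 with 10 mM MgCl2, 1 mM DTT, 0.01% BSA and 0.0005% Tween-20. Endpoint reactions were stopped in the linear phase with 30 mM EDTA.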
# Sequence of MAP kinase-interacting serine/threonine-protein kinase 1 (Q9BUB5 whole entry): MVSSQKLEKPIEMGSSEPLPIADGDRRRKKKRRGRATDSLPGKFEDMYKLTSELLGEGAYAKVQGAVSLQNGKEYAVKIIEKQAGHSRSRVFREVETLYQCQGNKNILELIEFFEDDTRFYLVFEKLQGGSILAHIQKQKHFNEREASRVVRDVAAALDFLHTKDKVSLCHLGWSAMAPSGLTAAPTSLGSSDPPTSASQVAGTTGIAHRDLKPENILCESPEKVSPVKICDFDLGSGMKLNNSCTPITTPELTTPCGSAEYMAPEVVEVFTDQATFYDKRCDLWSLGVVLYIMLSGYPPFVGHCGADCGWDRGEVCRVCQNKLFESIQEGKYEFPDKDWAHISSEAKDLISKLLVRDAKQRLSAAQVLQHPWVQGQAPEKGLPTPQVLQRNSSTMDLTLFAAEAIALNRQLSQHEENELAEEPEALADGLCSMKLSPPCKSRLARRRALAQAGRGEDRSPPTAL
# Sequence of Receptor-interacting serine/threonine-protein kinase 2 (O43353 whole entry): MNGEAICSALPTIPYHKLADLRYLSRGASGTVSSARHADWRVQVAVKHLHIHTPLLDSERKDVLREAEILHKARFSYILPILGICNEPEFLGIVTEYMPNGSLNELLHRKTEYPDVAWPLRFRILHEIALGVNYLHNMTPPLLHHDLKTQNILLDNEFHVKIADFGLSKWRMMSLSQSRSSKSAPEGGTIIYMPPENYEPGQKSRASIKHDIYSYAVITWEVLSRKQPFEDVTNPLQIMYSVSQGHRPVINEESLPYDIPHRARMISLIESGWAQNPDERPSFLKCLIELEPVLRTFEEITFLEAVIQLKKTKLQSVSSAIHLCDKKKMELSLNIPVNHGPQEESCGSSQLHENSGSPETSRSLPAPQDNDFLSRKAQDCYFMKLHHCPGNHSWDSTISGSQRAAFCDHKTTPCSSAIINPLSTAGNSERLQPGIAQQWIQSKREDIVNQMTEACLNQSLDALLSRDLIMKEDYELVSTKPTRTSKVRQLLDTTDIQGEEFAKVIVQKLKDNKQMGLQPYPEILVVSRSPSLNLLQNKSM
structure (smiles),measurement,setting,value
Cc1ccc(-c2ccc3c(ccc4sc5c(c43)NC[C@@H](C)NC5=O)n2)cn1,pIC50,[1],< 4.60
same,fEC50,Rattus norvegicus [2],110 nM
same,AUC,[3],117 µM·h
same,pIC50,[4],< 4.60
same,pIC50,[5],7.15
same,concentration at 5.5 h,[6],1400 nM
same,Cp(f),[7],110 nM
same,pIC50,[8],5.52
same,concentration at 5.5 h,[9],4200 nM
same,ED50,Rattus norvegicus [10],6.9 mg/kg
same,ED80,Rattus norvegicus [10],19 mg/kg
same,pIC50,[11],7.15
same,pIC50,[12],6.23
same,pIC50,[13],6.73
